Laboratory results published in ChEMBL document CHEMBL5058577, “EUbOPEN Chemogenomics Library 2 (Multiplex)” (2022).

Test system: HEK-293T
Assay: Multiplex assay against HEK293T
Assay type: toxicity, cell-based
Conditions: human
How it was run: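 Per cents of healthy-nucleus cells form the tubulin, mitochondrial-mass and membrane-permeability phenotype values. Live cells were stained at seeding with Hoechst33342, BioTracker Green Microtubule Cytoskeleton Dye, MitoTracker Red and Annexin V Alexa Fluor 680. After compound addition they were imaged on a CQ1 microscope at 37°C and 5% CO2, and CellPathfinder machine-learning gating split them into Hoechst high-intensity objects or normal cells, normal cells into healthy, pyknosed or fragmented nuclei, and pyknosed cells into mitotic or apoptotic.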

[1] = 12 h, 1 µM, compound concentration 1 uM, replicate 1
[2] = 12 h, 1 µM, compound concentration 1 uM, replicate 2
[3] = 12 h, 10 µM, compound concentration 10 uM, replicate 1
[4] = 12 h, 10 µM, compound concentration 10 uM, replicate 2
[5] = 24 h, 1 µM, compound concentration 1 uM, replicate 1
[6] = 24 h, 1 µM, compound concentration 1 uM, replicate 2
[7] = 24 h, 10 µM, compound concentration 10 uM, replicate 1
[8] = 24 h, 10 µM, compound concentration 10 uM, replicate 2
[9] = 48 h, 1 µM, compound concentration 1 uM, replicate 1
[10] = 48 h, 1 µM, compound concentration 1 uM, replicate 2
[11] = 48 h, 10 µM, compound concentration 10 uM, replicate 1
[12] = 48 h, 10 µM, compound concentration 10 uM, replicate 2

## COc1c(C)cc(NC(=O)c2nn(Cc3ccc(F)cc3)c3c2CN(C(=O)c2ccc[nH]2)C[C@]3(C)C(N)=O)cc1C
[1]
  Population Apoptotic (%): 42%
  Population Fragmented Nuclei (%): 6%
  Population Healthy Nuclei (%): 79%
  Population Hoechst High Intensity Objects (%): 7%
  Population Membrane Permeable-Phenotype (%): 0%
  Population Mitochondria Different-Phenotype (%): 51%
  Population Mitotic Cells (%): 57%
  Population Normal (%): 92%
  Population Pyknosed Nuclei (%): 13%
  Population Tubulin-Different-Phenotype (%): 36%
  Total Cell Count: 426
[2]
  Population Apoptotic (%): 38%
  Population Fragmented Nuclei (%): 7%
  Population Healthy Nuclei (%): 75%
  Population Hoechst High Intensity Objects (%): 5%
  Population Mitochondria Different-Phenotype (%): 58%
  Population Mitotic Cells (%): 61%
  Population Normal (%): 94%
  Population Pyknosed Nuclei (%): 17%
  Population Tubulin-Different-Phenotype (%): 29%
  Total Cell Count: 304
[3]
  Population Apoptotic (%): 67%
  Population Fragmented Nuclei (%): 4%
  Population Healthy Nuclei (%): 77%
  Population Hoechst High Intensity Objects (%): 13%
  Population Membrane Permeable-Phenotype (%): 0%
  Population Mitochondria Different-Phenotype (%): 90%
  Population Mitotic Cells (%): 32%
  Population Normal (%): 86%
  Population Pyknosed Nuclei (%): 17%
  Population Tubulin-Different-Phenotype (%): 62%
  Total Cell Count: 383
[4]
  Population Apoptotic (%): 59%
  Population Fragmented Nuclei (%): 6%
  Population Healthy Nuclei (%): 71%
  Population Mitochondria Different-Phenotype (%): 95%
  Population Mitotic Cells (%): 40%
  Population Pyknosed Nuclei (%): 21%
  Population Tubulin-Different-Phenotype (%): 63%
  Total Cell Count: 285
[5]
  Population Apoptotic (%): 21%
  Population Fragmented Nuclei (%): 7%
  Population Healthy Nuclei (%): 80%
  Population Hoechst High Intensity Objects (%): 4%
  Population Membrane Permeable-Phenotype (%): 0%
  Population Mitochondria Different-Phenotype (%): 30%
  Population Mitotic Cells (%): 78%
  Population Normal (%): 95%
  Population Pyknosed Nuclei (%): 12%
  Population Tubulin-Different-Phenotype (%): 24%
  Total Cell Count: 574
[6]
  Population Apoptotic (%): 51%
  Population Fragmented Nuclei (%): 5%
  Population Healthy Nuclei (%): 86%
  Population Mitochondria Different-Phenotype (%): 43%
  Population Mitotic Cells (%): 48%
  Population Pyknosed Nuclei (%): 7%
  Population Tubulin-Different-Phenotype (%): 16%
  Total Cell Count: 422
[7]
  Population Apoptotic (%): 53%
  Population Fragmented Nuclei (%): 6%
  Population Healthy Nuclei (%): 73%
  Population Hoechst High Intensity Objects (%): 11%
  Population Membrane Permeable-Phenotype (%): 0%
  Population Mitochondria Different-Phenotype (%): 91%
  Population Mitotic Cells (%): 46%
  Population Normal (%): 88%
  Population Pyknosed Nuclei (%): 19%
  Population Tubulin-Different-Phenotype (%): 61%
  Total Cell Count: 403
[8]
  Population Apoptotic (%): 67%
  Population Fragmented Nuclei (%): 5%
  Population Healthy Nuclei (%): 74%
  Population Hoechst High Intensity Objects (%): 15%
  Population Mitochondria Different-Phenotype (%): 92%
  Population Mitotic Cells (%): 32%
  Population Normal (%): 84%
  Population Tubulin-Different-Phenotype (%): 56%
  Total Cell Count: 313
[9]
  Population Apoptotic (%): 21%
  Population Fragmented Nuclei (%): 11%
  Population Healthy Nuclei (%): 81%
  Population Hoechst High Intensity Objects (%): 2%
  Population Membrane Permeable-Phenotype (%): 1%
  Population Mitochondria Different-Phenotype (%): 25%
  Population Mitotic Cells (%): 78%
  Population Normal (%): 97%
  Population Pyknosed Nuclei (%): 6%
  Population Tubulin-Different-Phenotype (%): 18%
  Total Cell Count: 920
[10]
  Population Apoptotic (%): 39%
  Population Fragmented Nuclei (%): 12%
  Population Hoechst High Intensity Objects (%): 3%
  Population Mitochondria Different-Phenotype (%): 28%
  Population Mitotic Cells (%): 60%
  Population Normal (%): 96%
  Population Tubulin-Different-Phenotype (%): 9%
  Total Cell Count: 652
[11]
  Population Apoptotic (%): 60%
  Population Fragmented Nuclei (%): 8%
  Population Healthy Nuclei (%): 76%
  Population Hoechst High Intensity Objects (%): 14%
  Population Membrane Permeable-Phenotype (%): 0%
  Population Mitochondria Different-Phenotype (%): 93%
  Population Mitotic Cells (%): 39%
  Population Normal (%): 85%
  Population Pyknosed Nuclei (%): 15%
  Population Tubulin-Different-Phenotype (%): 66%
  Total Cell Count: 467
[12]
  Population Apoptotic (%): 80%
  Population Fragmented Nuclei (%): 9%
  Population Healthy Nuclei (%): 81%
  Population Hoechst High Intensity Objects (%): 10%
  Population Mitochondria Different-Phenotype (%): 90%
  Population Mitotic Cells (%): 19%
  Population Normal (%): 89%
  Population Pyknosed Nuclei (%): 9%
  Population Tubulin-Different-Phenotype (%): 59%
  Total Cell Count: 376
